Measurements as given in ChEMBL document CHEMBL3779828, “Discovery of the Aryl-phospho-indole IDX899, a Highly Potent Anti-HIV Non-nucleoside Reverse Transcriptase Inhibitor” (J Med Chem, 2016).
≈ marks a conversion by molar mass, not a printed value.

Key:
[1] = tested on: Human immunodeficiency virus 1; assay: Antiviral activity against HIV1 harboring reverse transcriptase Y181C/K103N double mutant infected in primary MT4 cells assessed as inhibition of virus-induced cytopathogenicity after 4 days by MTS assay; assay type: functional, organism-based; conditions: Human immunodeficiency virus 1, MT4, 96 h
[2] = tested on: Human immunodeficiency virus 1; assay: Antiviral activity against HIV1 harboring reverse transcriptase Y181C mutant infected in primary MT4 cells assessed as inhibition of virus-induced cytopathogenicity after 4 days by MTS assay; assay type: functional, organism-based; conditions: Human immunodeficiency virus 1, MT4, 96 h
[3] = Antiviral activity against HIV1 BH10 harboring wild type reverse transcriptase infected in primary MT4 cells assessed as inhibition of virus-induced cytopathogenicity after 4 days by MTS assay; assay type: functional, cell-based, Human immunodeficiency virus type 1 BH10; conditions: Human immunodeficiency virus 1, MT4, 96 h
[4] = tested on: Human immunodeficiency virus 1; assay: Antiviral activity against HIV1 harboring reverse transcriptase K103N mutant infected in primary MT4 cells assessed as inhibition of virus-induced cytopathogenicity after 4 days by MTS assay; assay type: functional, organism-based; conditions: Human immunodeficiency virus 1, MT4, 96 h
[5] = Aqueous solubility of the compound at pH 7; assay type: physicochemical; conditions: aqueous medium
[6] = Clearance in fasted Sprague-Dawley rat at 2 mg/kg, iv after 0.083 to 24 hrs by LC-MS/MS method; assay type: ADME, organism-based; conditions: in vivo
[7] = Tmax in fed cynomolgus monkey at 5 mg/kg, po by LC-MS/MS method; assay type: ADME, organism-based, Macaca fascicularis; conditions: in vivo
How it was run: (§1)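 Fed beagle dogs and fed male cynomolgus monkeys were dosed at 1 mg/kg IV or 5 mg/kg PO in 10% dimethylacetamide/10% ethanol/80% PEG400. Femoral-vein blood was drawn predose and at 0.083–24 h into lithium-heparin tubes. Plasma was stored at -70 °C and parent drug was measured by LC-MS/MS. Values are mean parameters (n=3 or 2).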

[8] = Clearance in fed beagle dog at 1 mg/kg, iv after 0.083 to 24 hrs by LC-MS/MS method; assay type: ADME, organism-based, Canis lupus familiaris; conditions: in vivo; how it was run: as §1
[9] = Half life in fasted Sprague-Dawley rat at 2 mg/kg, iv by LC-MS/MS method; assay type: ADME, organism-based; conditions: in vivo
[10] = Cmax in fed cynomolgus monkey at 1 mg/kg, iv after 0.083 to 24 hrs by LC-MS/MS method; assay type: ADME, organism-based, Macaca fascicularis; design: dose 1 mg/kg, route intravenous; conditions: in vivo; how it was run: as §1
[11] = tested on: Human immunodeficiency virus 1; assay: Potency index, ratio of EFV EC50 to compound EC50 for HIV1 harboring reverse transcriptase Y181C/K103N double mutant; assay type: functional
[12] = Clearance in fed cynomolgus monkey at 1 mg/kg, iv after 0.083 to 24 hrs by LC-MS/MS method; assay type: ADME, organism-based, Macaca fascicularis; conditions: in vivo; how it was run: as §1
[13] = Cmax in fasted Sprague-Dawley rat at 10 mg/kg, po after 0.083 to 24 hrs by LC-MS/MS method; assay type: ADME, organism-based; design: dose 10 mg/kg, route oral; conditions: in vivo
How it was run: (§2)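 Fasted Sprague Dawley rats received 10 mg/kg orally in 10% dimethylacetamide/10% ethanol/80% PEG400. Plasma was stored at -70 °C until LC-MS/MS quantitation. Values are mean parameters (n=3 or 2).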

[14] = Oral bioavailability in fed cynomolgus monkey at 5 mg/kg after 0.083 to 24 hrs by LC-MS/MS method; assay type: ADME, organism-based, Macaca fascicularis; conditions: in vivo; how it was run: as §1
[15] = Cmax in fasted Sprague-Dawley rat at 2 mg/kg, iv after 0.083 to 24 hrs by LC-MS/MS method; assay type: ADME, organism-based; design: dose 2 mg/kg, route intravenous; conditions: in vivo
[16] = Half life in fed beagle dog at 5 mg/kg, po by LC-MS/MS method; assay type: ADME, organism-based, Canis lupus familiaris; conditions: in vivo; how it was run: as §1
[17] = Half life in rat hepatocytes; assay type: ADME, cell-based, Hepatocyte
How it was run: (§3)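 Metabolic stability was measured in hepatocytes as the half-life (min) of parent compound depletion. Values come from independent experiments using hepatocytes from 5 to 7 donors.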

[18] = Half life in fed beagle dog at 1 mg/kg, iv by LC-MS/MS method; assay type: ADME, organism-based, Canis lupus familiaris; conditions: in vivo; how it was run: as §1
[19] = Half life in dog hepatocytes; assay type: ADME, cell-based, Canis lupus familiaris, Hepatocyte; how it was run: as §3
[20] = Half life in monkey hepatocytes; assay type: ADME, cell-based, Macaca mulatta, Hepatocyte; conditions: rhesus monkey; how it was run: as §3
[21] = Cmax in fed cynomolgus monkey at 5 mg/kg, po after 0.083 to 24 hrs by LC-MS/MS method; assay type: ADME, organism-based, Macaca fascicularis; design: dose 5 mg/kg, route oral; conditions: in vivo; how it was run: as §1
[22] = tested on: Human immunodeficiency virus 1; assay: Potency index, ratio of EFV EC50 to compound EC50 for HIV1 harboring reverse transcriptase K103N mutant; assay type: functional
[23] = Half life in fed cynomolgus monkey at 5 mg/kg, po by LC-MS/MS method; assay type: ADME, organism-based, Macaca fascicularis; conditions: in vivo; how it was run: as §1
[24] = Cmax in fed beagle dog at 1 mg/kg, iv after 0.083 to 24 hrs by LC-MS/MS method; assay type: ADME, organism-based, Canis lupus familiaris; design: dose 1 mg/kg, route intravenous; conditions: in vivo; how it was run: as §1
[25] = Half life in fasted Sprague-Dawley rat at 10 mg/kg, po by LC-MS/MS method; assay type: ADME, organism-based; conditions: in vivo; how it was run: as §2
[26] = Oral bioavailability in fed beagle dog at 5 mg/kg after 0.083 to 24 hrs by LC-MS/MS method; assay type: ADME, organism-based, Canis lupus familiaris; conditions: in vivo; how it was run: as §1
[27] = Cmax in fed beagle dog at 5 mg/kg, po after 0.083 to 24 hrs by LC-MS/MS method; assay type: ADME, organism-based, Canis lupus familiaris; design: dose 5 mg/kg, route oral; conditions: in vivo; how it was run: as §1
[28] = Half life in fed cynomolgus monkey at 1 mg/kg, iv by LC-MS/MS method; assay type: ADME, organism-based, Macaca fascicularis; conditions: in vivo; how it was run: as §1

COP(=O)(c1ccc(C)c(C)c1)c1c(C(N)=O)[nH]c2ccc(Cl)cc12 (stereo unspecified)
EC50 [1]: 792 nM
EC50 [2]: 22.9 nM
EC50 [3]: 0.2 nM
EC50 [4]: 35 nM

COP(=O)(c1cc(C)cc(Br)c1)c1c(C(N)=O)[nH]c2ccc(Cl)cc12 (stereo unspecified)
EC50 [1]: 368 nM
EC50 [2]: 6 nM
EC50 [3]: 3 nM
EC50 [4]: 25 nM

COP(=O)(c1cccc2ccccc12)c1c(C(N)=O)[nH]c2ccc(Cl)cc12 (stereo unspecified)
EC50 [1]: > 1000 nM
EC50 [2]: 357 nM
EC50 [3]: 17.5 nM
EC50 [4]: 727 nM

COP(=O)(c1cc(C)cc(Cl)c1)c1c(C(N)=O)[nH]c2ccc(Cl)cc12 (stereo unspecified)
EC50 [1]: 114 nM
EC50 [2]: 5.6 nM
EC50 [3]: 1.1 nM
EC50 [4]: 18.8 nM

COP(=O)(c1cc(C)cc(C)c1)c1c(C(N)=O)[nH]c2ccc(Cl)cc12 (stereo unspecified)
solubility [5]: 0.9 µM (≈ 0.339 µg/mL)
EC50 [1]: 238 nM
EC50 [2]: 15 nM
EC50 [3]: 1 nM
EC50 [4]: 4 nM

COP(=O)(c1cc(C(F)(F)F)cc(C(F)(F)F)c1)c1c(C(N)=O)[nH]c2ccc(Cl)cc12 (stereo unspecified)
EC50 [1]: > 1000 nM
EC50 [2]: 527 nM
EC50 [3]: 24.6 nM
EC50 [4]: 947 nM

COP(=O)(c1cc(C)cc(/C=C/C#N)c1)c1c(C(N)=O)[nH]c2ccc(Cl)cc12 (single isomer, unassigned; form 1) [FOSDEVIRINE]
clearance [6]: 1.18 mL/min/kg
Tmax [7]: 3 h
solubility [5]: 20 µM (≈ 8.28 µg/mL)
clearance [8]: 30.5 mL/min/kg
EC50 [1]: 11 nM
half-life [9]: 12 min
Cmax [10]: 1460 ng/mL
Ratio EC50 [11]: 4
clearance [12]: 5.5 mL/min/kg
EC50 [2]: 1.3 nM
Cmax [13]: 25 ng/mL
EC50 [3]: 1 nM
bioavailability [14]: 42%
Cmax [15]: 88 ng/mL
half-life [16]: 144 min
half-life [17]: 17 min
half-life [18]: 234 min
half-life [19]: 21 min
half-life [20]: 52 min
Cmax [21]: 945 ng/mL
Ratio EC50 [22]: 30
EC50 [4]: 2.8 nM
half-life [23]: 186 min
Cmax [24]: 290 ng/mL
half-life [25]: 354 min
bioavailability [26]: 4%
Cmax [27]: 18 ng/mL
half-life [28]: 120 min

COP(=O)(c1cc(C)cc(F)c1)c1c(C(N)=O)[nH]c2ccc(Cl)cc12 (stereo unspecified)
solubility [5]: 1.7 µM (≈ 0.647 µg/mL)
EC50 [1]: 69 nM
EC50 [2]: 3.4 nM
EC50 [3]: 0.2 nM
EC50 [4]: 0.5 nM

COP(=O)(c1c(C(N)=O)[nH]c2ccc(Cl)cc12)C1CCCCC1 (stereo unspecified)
EC50 [1]: > 1000 nM
EC50 [2]: 219 nM
EC50 [3]: 2.5 nM
EC50 [4]: 101 nM

COP(=O)(c1cc(C)cc(/C=C/C#N)c1)c1c(C(N)=O)[nH]c2ccc(Cl)cc12 (single isomer, unassigned; form 2)
EC50 [1]: > 1250 nM
EC50 [2]: 377 nM
EC50 [3]: 190 nM
EC50 [4]: 824 nM

COP(=O)(c1cccc(C(C)C)c1)c1c(C(N)=O)[nH]c2ccc(Cl)cc12 (stereo unspecified)
solubility [5]: 0.8 µM (≈ 0.313 µg/mL)
EC50 [1]: 92.6 nM
EC50 [2]: 8.4 nM
EC50 [3]: 0.5 nM
EC50 [4]: 1.6 nM
